How the values were obtained:
Assay type in all cases: functional
[1] = test system: BT-549; experiment: Growth inhibition of human BT549 cells at 10 uM after 48 hrs by coulter counter method; conditions: BT-549, 48 h, read-out: GI
Method in brief: (§1)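 NCI 60-cell-line panel, single dose. Compound dissolved first in DMSO, then diluted in phosphate-buffered saline so that every final dilution held under 1% DMSO. Duplicate wells received cells at 6 × 10⁴ cells/ml. Controls held PBS/DMSO at the same dilution. Plates were incubated 48 h at 37 °C under 5% CO₂. Cells were then diluted 10-fold in saline and counted on a Coulter counter, with counts corrected for the dilution. Results are given as percent growth inhibition.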

[2] = test system: IGROV-1; experiment: Growth inhibition of human IGROV1 cells at 10 uM after 48 hrs by coulter counter method; conditions: IGROV-1, 48 h, read-out: GI; method in brief: as §1
[3] = test system: CCRF-CEM; experiment: Growth inhibition of human CCRF-CEM cells at 10 uM after 48 hrs by coulter counter method; conditions: read-out: GI; method in brief: as §1
[4] = test system: T47D; experiment: Growth inhibition of human T47D cells at 10 uM after 48 hrs by coulter counter method; conditions: read-out: GI; method in brief: as §1
[5] = test system: Malme-3M; experiment: Growth inhibition of human MALME-3M cells at 10 uM after 48 hrs by coulter counter method; conditions: read-out: GI; method in brief: as §1
[6] = test system: SNB-75; experiment: Growth inhibition of human SNB75 cells at 10 uM after 48 hrs by coulter counter method; conditions: SNB-75, 48 h, read-out: GI; method in brief: as §1
[7] = test system: NCI/ADR-RES; experiment: Growth inhibition of human NCI/ADR-RES cells at 10 uM after 48 hrs by coulter counter method; conditions: read-out: GI; method in brief: as §1
[8] = test system: SF-268; experiment: Growth inhibition of human SF268 cells at 10 uM after 48 hrs by coulter counter method; conditions: SF-268, 48 h, read-out: GI; method in brief: as §1
[9] = test system: LOX IMVI; experiment: Growth inhibition of human LOXIMVI cells at 10 uM after 48 hrs by coulter counter method; conditions: read-out: GI; method in brief: as §1
[10] = test system: A498; experiment: Growth inhibition of human A498 cells at 10 uM after 48 hrs by coulter counter method; conditions: A498, 48 h, read-out: GI; method in brief: as §1
[11] = test system: NCI-H23; experiment: Growth inhibition of human NCI-H23 cells at 10 uM after 48 hrs by coulter counter method; conditions: NCI-H23, 48 h, read-out: GI; method in brief: as §1
[12] = test system: MDA-MB-468; experiment: Growth inhibition of human MDA-MB-468 cells at 10 uM after 48 hrs by coulter counter method; conditions: MDA-MB-468, 48 h, read-out: GI; method in brief: as §1
[13] = test system: MCF7; experiment: Growth inhibition of human MCF7 cells at 10 uM after 48 hrs by coulter counter method; conditions: MCF7, 48 h, read-out: GI; method in brief: as §1
[14] = test system: CAKI-1; experiment: Growth inhibition of human Caki1 cells at 10 uM after 48 hrs by coulter counter method; conditions: CAKI-1, 48 h, read-out: GI; method in brief: as §1
[15] = test system: SN12C; experiment: Growth inhibition of human SN12C cells at 10 uM after 48 hrs by coulter counter method; conditions: read-out: GI; method in brief: as §1
[16] = test system: ACHN; experiment: Growth inhibition of human ACHN cells at 10 uM after 48 hrs by coulter counter method; conditions: read-out: GI; method in brief: as §1
[17] = test system: SK-MEL-2; experiment: Growth inhibition of human SK-MEL-2 cells at 10 uM after 48 hrs by coulter counter method; conditions: SK-MEL-2, 48 h, read-out: GI; method in brief: as §1
[18] = test system: UACC-257; experiment: Growth inhibition of human UACC257 cells at 10 uM after 48 hrs by coulter counter method; conditions: UACC-257, 48 h, read-out: GI; method in brief: as §1
[19] = test system: MDA-MB-435; experiment: Growth inhibition of human MDA-MB-435 cells at 10 uM after 48 hrs by coulter counter method; conditions: MDA-MB-435, 48 h, read-out: GI; method in brief: as §1
[20] = test system: K562; experiment: Growth inhibition of human K562 cells at 10 uM after 48 hrs by coulter counter method; conditions: K562, 48 h, read-out: GI; method in brief: as §1
[21] = test system: SNB-19; experiment: Growth inhibition of human SNB19 cells at 10 uM after 48 hrs by coulter counter method; conditions: SNB-19, 48 h, read-out: GI; method in brief: as §1
[22] = test system: HCT-15; experiment: Growth inhibition of human HCT15 cells at 10 uM after 48 hrs by coulter counter method; conditions: HCT-15, 48 h, read-out: GI; method in brief: as §1
[23] = test system: M14; experiment: Growth inhibition of human M14 cells at 10 uM after 48 hrs by coulter counter method; conditions: M14, 48 h, read-out: GI; method in brief: as §1
[24] = test system: SF-295; experiment: Growth inhibition of human SF295 cells at 10 uM after 48 hrs by coulter counter method; conditions: SF-295, 48 h, read-out: GI; method in brief: as §1
[25] = test system: TK-10; experiment: Growth inhibition of human TK10 cells at 10 uM after 48 hrs by coulter counter method; conditions: TK-10, 48 h, read-out: GI; method in brief: as §1
[26] = test system: UACC-62; experiment: Growth inhibition of human UACC62 cells at 10 uM after 48 hrs by coulter counter method; conditions: UACC-62, 48 h, read-out: GI; method in brief: as §1
[27] = test system: UO-31; experiment: Growth inhibition of human UO31 cells at 10 uM after 48 hrs by coulter counter method; conditions: UO-31, 48 h, read-out: GI; method in brief: as §1
[28] = test system: SR; experiment: Growth inhibition of human SR cells at 10 uM after 48 hrs by coulter counter method; conditions: read-out: GI; method in brief: as §1
[29] = test system: 786-0; experiment: Growth inhibition of human 786-0 cells at 10 uM after 48 hrs by coulter counter method; conditions: 786-0, 48 h, read-out: GI; method in brief: as §1
[30] = test system: EKVX; experiment: Growth inhibition of human EKVX cells at 10 uM after 48 hrs by coulter counter method; conditions: read-out: GI; method in brief: as §1
[31] = test system: HT-29; experiment: Growth inhibition of human HT-29 cells at 10 uM after 48 hrs by coulter counter method; conditions: HT-29, 48 h, read-out: GI; method in brief: as §1
[32] = test system: PC-3; experiment: Growth inhibition of human PC3 cells at 10 uM after 48 hrs by coulter counter method; conditions: PC-3, 48 h, read-out: GI; method in brief: as §1
[33] = test system: A549; experiment: Growth inhibition of human A549 cells at 10 uM after 48 hrs by coulter counter method; conditions: A549, 48 h, read-out: GI; method in brief: as §1
[34] = test system: HL-60(TB); experiment: Growth inhibition of human HL-60(TB) cells at 10 uM after 48 hrs by coulter counter method; conditions: HL-60, 48 h, read-out: GI
Method in brief: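 Single-dose screen on the NCI 60-line panel (leukemia subpanel). Compound is dissolved in DMSO and diluted in PBS, with final DMSO below 1%. Duplicate wells hold 6 × 10⁴ cells/ml at 37 °C, 5% CO₂, for 48 h. Cells are counted by Coulter counter after 10-fold saline dilution. Read-out is percent growth versus PBS/DMSO controls, expressed as % growth inhibition.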

[35] = test system: SK-MEL-28; experiment: Growth inhibition of human SK-MEL-28 cells at 10 uM after 48 hrs by coulter counter method; conditions: SK-MEL-28, 48 h, read-out: GI; method in brief: as §1
[36] = test system: NCI-H322M; experiment: Growth inhibition of human NCI-H322M cells at 10 uM after 48 hrs by coulter counter method; conditions: read-out: GI; method in brief: as §1
[37] = test system: NCI-H226; experiment: Growth inhibition of human NCI-H226 cells at 10 uM after 48 hrs by coulter counter method; conditions: NCI-H226, 48 h, read-out: GI; method in brief: as §1
[38] = test system: OVCAR-8; experiment: Growth inhibition of human OVCAR8 cells at 10 uM after 48 hrs by coulter counter method; conditions: OVCAR-8, 48 h, read-out: GI; method in brief: as §1
[39] = test system: MOLT-4; experiment: Growth inhibition of human MOLT4 cells at 10 uM after 48 hrs by coulter counter method; conditions: MOLT-4, 48 h, read-out: GI; method in brief: as §1
[40] = test system: NCI-H522; experiment: Growth inhibition of human NCI-H522 cells at 10 uM after 48 hrs by coulter counter method; conditions: NCI-H522, 48 h, read-out: GI; method in brief: as §1
[41] = test system: SK-MEL-5; experiment: Growth inhibition of human SK-MEL-5 cells at 10 uM after 48 hrs by coulter counter method; conditions: SK-MEL-5, 48 h, read-out: GI; method in brief: as §1
[42] = test system: HCT-116; experiment: Growth inhibition of human HCT116 cells at 10 uM after 48 hrs by coulter counter method; conditions: HCT-116, 48 h, read-out: GI; method in brief: as §1
[43] = test system: KM12; experiment: Growth inhibition of human KM12 cells at 10 uM after 48 hrs by coulter counter method; conditions: KM12, 48 h, read-out: GI; method in brief: as §1
[44] = test system: U-251; experiment: Growth inhibition of human U251 cells at 10 uM after 48 hrs by coulter counter method; conditions: U-251, 48 h, read-out: GI; method in brief: as §1

O=C1N=C2OC(c3ccc(Cl)cc3)=NN2C1=O
inhibition of growth at 10 µM [1]: < 10%
inhibition of growth at 10 µM [2]: < 10%
inhibition of growth at 10 µM [3]: < 10%
inhibition of growth at 10 µM [4]: < 10%
inhibition of growth at 10 µM [5]: < 10%
inhibition of growth at 10 µM [6]: < 10%
inhibition of growth at 10 µM [7]: < 10%
inhibition of growth at 10 µM [8]: < 10%
inhibition of growth at 10 µM [9]: < 10%
inhibition of growth at 10 µM [10]: < 10%
inhibition of growth at 10 µM [11]: < 10%
inhibition of growth at 10 µM [12]: < 10%
inhibition of growth at 10 µM [13]: < 10%
inhibition of growth at 10 µM [14]: < 10%
inhibition of growth at 10 µM [15]: < 10%
inhibition of growth at 10 µM [16]: < 10%
inhibition of growth at 10 µM [17]: < 10%
inhibition of growth at 10 µM [18]: < 10%
inhibition of growth at 10 µM [19]: < 10%
inhibition of growth at 10 µM [20]: 13.6%
inhibition of growth at 10 µM [21]: < 10%
inhibition of growth at 10 µM [22]: < 10%
inhibition of growth at 10 µM [23]: < 10%
inhibition of growth at 10 µM [24]: < 10%
inhibition of growth at 10 µM [25]: < 10%
inhibition of growth at 10 µM [26]: < 10%
inhibition of growth at 10 µM [27]: 11.7%
inhibition of growth at 10 µM [28]: 12.1%
inhibition of growth at 10 µM [29]: < 10%
inhibition of growth at 10 µM [30]: < 10%
inhibition of growth at 10 µM [31]: < 10%
inhibition of growth at 10 µM [32]: < 10%
inhibition of growth at 10 µM [33]: < 10%
inhibition of growth at 10 µM [34]: 15%
inhibition of growth at 10 µM [35]: < 10%
inhibition of growth at 10 µM [36]: < 10%
inhibition of growth at 10 µM [37]: < 10%
inhibition of growth at 10 µM [38]: < 10%
inhibition of growth at 10 µM [39]: < 10%
inhibition of growth at 10 µM [40]: < 10%
inhibition of growth at 10 µM [41]: < 10%
inhibition of growth at 10 µM [42]: < 10%
inhibition of growth at 10 µM [43]: < 10%
inhibition of growth at 10 µM [44]: < 10%
